Measurements from publication PMC10499406 (Clinical and Translational Science, 2023).
Read-outs that look alike come from different tables or passages of the source.

Columns and labels:
clinical [1] = settings: human, in vivo, 600 mg, fasted period, n = 8, mean
IL‐1β = test: Ex vivo LPS/ATP stimulation of whole blood from participants: IL‐1β production; format: cell-based, human; settings: for maximum mean inhibition of IL‐1β production: relative to baseline
Method in brief: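 Whole blood from participants was drawn predose and at postdose timepoints. MAD dosing was oral 300 or 900 mg b.i.d. on days 1–6 plus one morning dose on day 7, fasted. Blood was stimulated ex vivo with an LPS plus ATP cocktail. Secreted IL-1β was the mean of two technical replicates. Inhibition = [1−(postdose/predose stimulated level)]×100%. IC90 came from a sigmoid Emax fit against time-matched plasma drug levels (HPLC-MS/MS).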

Urinary PK = format: in vivo, human; settings: multiple b.i.d. dosing (MAD)
CYP3A4 [2] = test: In vitro CYP3A4 induction assays and preliminary PBPK modeling; format: in vitro ADME; settings: unpublished data
[3] = for C min: steady‐state (day 7), n = 6, mean
IL‐18 = test: Ex vivo LPS/ATP stimulation of whole blood from participants: IL‐18 production; format: cell-based, human
CYP3A4 [4] = settings: in vivo
[5] = for DN AUC0–last / CL/F: SAD, fasted, n = 6, mean
[6] = 600 mg, high‐fat vs fasted
[7] = Safety: adverse events and laboratory findings in healthy volunteers; format: in vivo, human
Method in brief: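 Healthy volunteers receiving at least one dose of study drug formed the safety population. End points were incidence and severity of AEs, and baseline changes in vital signs, clinical laboratory tests and 12-lead ECG. DDI stage: one cohort of nine, test compound given fasted with co-administered midazolam. Other stages: single oral 150–1800 mg; 300 or 900 mg b.i.d.; 600 mg fasted then after high-fat meal.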

clinical [8] = settings: human, in vivo, n = 6, mean; for AUC: AUC0–tau; for Cmax: C max
human whole blood = settings: cited from earlier work
clinical [9] = settings: human, in vivo, po
[10] = cynomolgus monkey, 4‐week study; cited from earlier work
[11] = cited from earlier work
[12] = single 150‐mg, 450‐mg and 900‐mg doses
[13] = single doses of 600 mg, both fasted and high‐fat periods
[14] = 300 mg, MAD 300 mg b.i.d., first dose (day 1)
[15] = 300 mg, MAD 300 mg b.i.d., steady‐state (day 7)
[16] = 900 mg, MAD 900 mg b.i.d., first dose (day 1)
[17] = 900 mg, MAD 900 mg b.i.d., steady‐state (day 7)

## CN[C@@H]1COc2c(S(=O)(=O)NC(=O)Nc3c4c(cc5c3CCC5)CCC4)cnn2C1 [GDC‐2394, (S)‐N‐((1,2,3,5,6,7‐hexahydro‐s‐indacen‐4‐yl)carbamoyl)‐6‐(methylamino)‐6,7‐dihydro‐5H‐pyrazolo[5,1‐b][1,3]oxazine‐3‐sulfonamide]
Clinical [1]; C max, FE 600 mg single dose
  Cmax: 28000 ng/mL
Clinical [1]; T 1/2, FE 600 mg single dose
  half-life: 5.3 h
IL‐1β; 300 mg b.i.d.
  mean inhibition of IL‐1β production sustained over the 7‐day dosing period: greater than 95%
IL‐1β; 900 mg b.i.d.
  mean inhibition of IL‐1β production sustained over the 7‐day dosing period: greater than 99%
IL‐1β; Homo sapiens, read-out: estimated plasma IC90 for IL‐1β inhibition
  IC90: ~2500 nM
IL‐1β; single 150‐mg dose
  maximum mean inhibition of IL‐1β production: greater than 97%
IL‐1β; [12]
  time for which maximum mean IL‐1β inhibition was sustained: ~ 8 h
IL‐1β; single 450‐mg dose
  maximum mean inhibition of IL‐1β production: greater than 97%
IL‐1β; single 900‐mg dose
  maximum mean inhibition of IL‐1β production: greater than 99%
IL‐1β; single dose of 1800 mg
  mean inhibition of IL‐1β production: greater than or equal to 99%
  time for which mean IL‐1β inhibition was sustained: ~ 24 h
IL‐1β; [13]
  mean inhibition of IL‐1β production: greater than 99%
  time for which mean IL‐1β inhibition was sustained: 8 h
Urinary PK
  mean fraction of drug excreted in urine 0 to 12 h postdose on day 7, range: 12.3% to 14.8
CYP3A4 [2]
  CYP3A4 induction potential: mild‐to‐moderate
[3]; MAD 300 mg b.i.d.
  C min: 1820 ng/mL
[3]; MAD 900 mg b.i.d.
  C min: 9080 ng/mL
[3]; MAD stage
  interindividual variability of PK parameters, %CVs: less than 50%
[3]; MAD, both cohorts, from trough concentrations
  likely achievement of steady‐state: ≤ 2 days
[3]; both MAD cohorts (300 and 900 mg b.i.d.), steady‐state vs day 1
  accumulation ratios for Cmax and AUC0–tau: ~ 1
IL‐18; 900‐mg b.i.d.
  mean inhibition of IL‐18 production across most of the 7‐day dosing period: greater than 99%
IL‐18; Homo sapiens, read-out: estimated plasma IC90 for IL‐18 inhibition
  IC90: ~2500 nM
IL‐18; all SAD cohorts
  inhibition of IL‐18 production (in words): Near‐complete or complete inhibition
IL‐18; [12]
  time for which IL‐18 inhibition was sustained: ~ 8 h
IL‐18; single 1800‐mg dose
  time for which IL‐18 inhibition was sustained: ~ 24 h
CYP3A4 [4]; human
  CYP3A4 induction potential / impact on systemic exposure of midazolam and 1‐hydroxymidazolam: minimal CYP3A4 induction potential
CYP3A4 [4]
  CYP3A4 induction potential / impact on systemic exposure of midazolam and 1‐hydroxymidazolam: did not have an apparent impact
[5]; 150‐mg starting dose
  observed AUC relative to the preclinical prediction: approximately three‐fold
[5]; single oral 150 mg
  DN AUC0–last: 356 ng·h/mL/mg
[5]; single oral 450 mg
  CL/F: 3390 mL/h
  DN AUC0–last: 307 ng·h/mL/mg
[5]; single oral 900 mg
  CL/F: 3040 mL/h
  DN AUC0–last: 352 ng·h/mL/mg
[5]; single oral 1800 mg
  CL/F: 2590 mL/h
  DN AUC0–last: 410 ng·h/mL/mg
[5]; single oral doses 150–1800 mg
  increases in systemic exposure with dose (dose‐normalized Cmax and AUC0–last): approximately dose proportional
[5]; single oral doses across 150–1800 mg
  apparent clearance, range of mean values: 2590 to 3390 mL/h
[6]
  decrease of AUC0–inf with a high‐fat meal: 14%
  decrease of AUC0–last with a high‐fat meal: 14%
  decrease of Cmax with a high‐fat meal: ~ 16%
[7]; DDI stage, after completion of GDC‐2394 dosing
  participants with events consistent with hepatic injury: Three
[7]; DDI stage, both participants
  time to recovery from severe DILI: ≤ 3 months
[7]; DDI stage, n = 9
  total number of events considered related to study treatment: 14
[7]; MAD 900 mg b.i.d., one subject, day 14
  peak elevation of ALT: 1.67 × the upper limit of normal [ULN]
[7]; MAD, all GDC‐2394 (n = 12)
  Subjects with at least one AE leading to dose modification/interruption: 0
  Subjects with at least one AE leading to withdrawal from treatment: 0
  Subjects with at least one AE with fatal outcome: 0
  Subjects with at least one grade 3–5 AE (at greatest intensity): 0
  Subjects with at least one related AE: 4 (33.3%)
  Subjects with at least one related serious AE: 0
  Subjects with at least one serious AE: 0
  Total number of AEs: 18
  Total number of deaths: 0
  Total number of subjects with at least one AE: 8 (66.7%)
  Total number of subjects withdrawn from study due to an AE: 0
[7]; SAD, all GDC‐2394 (n = 24)
  Subjects with at least one AE leading to dose modification/interruption: 0
  Subjects with at least one AE leading to withdrawal from treatment: 0
  Subjects with at least one AE with fatal outcome: 0
  Subjects with at least one grade 3–5 AE (at greatest intensity): 0
  Subjects with at least one related AE: 6 (25.0%)
  Subjects with at least one related serious AE: 0
  Subjects with at least one serious AE: 0
  Total number of AEs: 22
  Total number of deaths: 0
  Total number of subjects with at least one AE: 14 (58.3%)
  Total number of subjects withdrawn from study due to an AE: 0
Clinical [8]; [14]
  AUC: 82 µg·h/mL
  Cmax: 15300 ng/mL
Clinical [8]; [15]
  AUC: 92.2 µg·h/mL
  Cmax: 16400 ng/mL
Clinical [8]; [16]
  AUC: 301 µg·h/mL
  Cmax: 52700 ng/mL
Clinical [8]; [17]
  AUC: 327 µg·h/mL
  Cmax: 51000 ng/mL
Human whole blood
  in vitro human whole blood IC90: 0.639 µg/mL
Human whole blood; read-out: in vitro human whole blood IC90
  IC90: 1480 nM
Clinical [9]
  half-life: 4.1 to 8.6 h
Clinical [9]; 150 mg
  AUC(0-t): 53.5 µg·h/mL
  Cmax: 8110 ng/mL
  Tmax: 2.1 h
  Vd/F: 16.7 L
  half-life: 4.1 h
Clinical [9]; 450 mg
  AUC(0-inf): 138 µg·h/mL
  AUC(0-t): 138 µg·h/mL
  Cmax: 22900 ng/mL
  Tmax: 2 h
  Vd/F: 30.2 L
  half-life: 5.8 h
Clinical [9]; 900 mg
  AUC(0-inf): 317 µg·h/mL
  AUC(0-t): 317 µg·h/mL
  Cmax: 50400 ng/mL
  Tmax: 2 h
  Vd/F: 34.9 L
  half-life: 6.8 h
Clinical [9]; 1800 mg
  AUC(0-inf): 739 µg·h/mL
  AUC(0-t): 738 µg·h/mL
  Cmax: 101000 ng/mL
  Tmax: 4 h
  Vd/F: 32.1 L
  half-life: 8.6 h
[10]
  no‐observed‐adverse‐effect level (NOAEL): 600 mg/kg/day
[11]
  blood:plasma ratio: 0.6
